pIC50, pKi: −log10 of the molar value.
How the values were obtained:
L1210 [1] = assay: Percentage of putrescine after 48 hr exposure to the compound (500(150)uM ) in L1210 cells; format: functional, Mus musculus
How it was run: (§1)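 Log-phase L1210 cells were treated for 48 h with analogue at two concentrations. Cells were washed twice in cold RPMI-1640 and extracted with 0.6 N HClO4. Putrescine, spermidine and spermine were quantified by HPLC of dansyl derivatives and given as percent of untreated controls. Runs were in triplicate with untreated controls.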

L1210 [2] = assay: Growth inhibitory activity against L1210 cells (96h); format: functional, cell-based; conditions: Mus musculus, L1210, 96 h
How it was run: (§2)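 Murine L1210 leukemia cells were kept in log growth in RPMI-1640 with 10% fetal calf serum or NuSerum, HEPES-MOPS buffer and 1 mM aminoguanidine. IC50 is the concentration giving 50% of untreated control growth, as the mean of at least two experiments.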

L1210 [3] = assay: Percentage of putrescine after 48 hr exposure to the compound (100(30)uM ) in L1210 cells; format: functional, Mus musculus; how it was run: as §1
[4] = target: T1, S-adenosylmethionine decarboxylase proenzyme 1 (Mus musculus) (UniProt P0DMN7); assay: Effect on S-Adenosyl-methionine decarboxylase (AdoMetDC) tested at 1 uM at 6 hour in L1210 cells; format: functional, cell-based
T1 sequence (whole entry): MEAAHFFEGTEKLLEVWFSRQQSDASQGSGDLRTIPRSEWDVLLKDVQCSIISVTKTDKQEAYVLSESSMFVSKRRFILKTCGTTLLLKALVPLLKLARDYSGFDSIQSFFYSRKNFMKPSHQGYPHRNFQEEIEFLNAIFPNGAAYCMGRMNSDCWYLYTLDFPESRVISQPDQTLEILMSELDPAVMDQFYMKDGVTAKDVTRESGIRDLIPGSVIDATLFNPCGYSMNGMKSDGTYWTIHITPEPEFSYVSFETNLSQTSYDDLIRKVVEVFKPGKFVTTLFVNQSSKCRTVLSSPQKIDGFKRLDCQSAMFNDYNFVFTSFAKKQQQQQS
How it was run: (§3)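 L1210 cells were exposed to 1 μM analogue, for 4 h (ODC) or 6 h (AdoMetDC). Activity was measured as 14CO2 released from [14C]carboxyl-labelled L-ornithine (ODC) or S-adenosyl-L-methionine (AdoMetDC) and given as percent of untreated control. Each run included DEHSPM-treated positive controls. Values are the mean of at least three experiments.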

[5] = Binding affinity values for polyamine transporter was determined
L1210 [6] = assay: Percentage of spermidine after 48 hr of exposure to the compound (100(30)uM ) in L1210 cells; format: functional, Mus musculus; how it was run: as §1
[7] = Effect on ornithine decarboxylase (ODC) tested at 1 uM at 4 hour in L1210 cells; format: functional, Mus musculus; how it was run: as §3
L1210 [8] = assay: Growth inhibitory activity against L1210 cells (48h); format: functional, cell-based; conditions: Mus musculus, L1210, 48 h; how it was run: as §2
L1210 [9] = assay: Percentage of spermidine after 48 hr of exposure to the compound (500(150)uM ) in L1210 cells; format: functional, Mus musculus; how it was run: as §1
[10] = target: Spermidine/spermine N(1)-acetyltransferase (SAT) (Mus musculus) (UniProt Q6P8J2+P48026); assay: Effect on Spermidine/Spermine-Acetyltransferase (SSAT ) at 10 uM at 48 hour in L1210 cells; format: functional, cell-based
How it was run: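 L1210 cells were exposed to 10 μM triamine for 48 h. SSAT activity was taken as [14C]N1-acetylspermidine formed from spermidine and [14C]acetyl-CoA, given as percent of untreated control. DENSPM-treated cells served as positive control. Values are the mean of at least three experiments.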

L1210 [11] = assay: Percentage of spermine after 48 hr exposure to the compound (500(150)uM ) in L1210 cells; format: functional, Mus musculus
How it was run: (§4)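 Log-phase murine L1210 leukemia cells (RPMI-1640, 10% fetal calf serum or NuSerum, HEPES-MOPS buffer, 1 mM aminoguanidine) exposed 48 h to analogue at two concentrations. Cells washed twice in cold RPMI-1640 and extracted with 0.6 N HClO4. Spermine in extracts quantified by HPLC of DANSYL derivatives and expressed as percent of untreated controls. Triplicate flasks per condition.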

L1210 [12] = assay: Percentage of spermine after 48 hr exposure to the compound (100(30)uM ) in L1210 cells; format: functional, Mus musculus; how it was run: as §1
L1210 [13] = assay: Intracellular levels in L1210 cells following 500 uM exposure.; format: functional, Mus musculus
How it was run: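 L1210 cells were grown 48 h in medium containing 500 μM analogue. Cellular contents were analysed by HPLC of dansyl derivatives and given as pmol/10^6 cells, as parent drug and metabolites with the % of total drug in the cell.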

[14] = The chronic lethal dose administered as intraperitoneal injection; format: ADME; conditions: mouse, ip
How it was run: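 Female CD-1 mice, 10–12 weeks old. Analogue given as hydrochloride salt by ip injection three times daily for 6 days (18 doses). Appetite, weight and appearance monitored daily, and lethality scored 10 days after the final dose.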

L1210 [15] = assay: Percentage of spermidine after 48 hr of exposure to the compound (25(10)uM ) in L1210 cells; format: functional, Mus musculus; how it was run: as §1
L1210 [16] = assay: Percentage of spermine after 48 hr exposure to the compound (125 uM ) in L1210 cells; format: functional, Mus musculus; how it was run: as §1
L1210 [17] = assay: Percentage of spermidine after 48 hr of exposure to the compound (125 uM ) in L1210 cells; format: functional, Mus musculus; how it was run: as §1
L1210 [18] = assay: Percentage of putrescine after 48 hr exposure to the compound (25(10)uM ) in L1210 cells; format: functional, Mus musculus; how it was run: as §1
L1210 [19] = assay: Percentage of putrescine after 48 hr exposure to the compound (125 uM ) in L1210 cells; format: functional, Mus musculus; how it was run: as §1
L1210 [20] = assay: Percentage of putrescine after 48 hr exposure to the compound (75(0.75)uM ) in L1210 cells; format: functional, Mus musculus; how it was run: as §1
L1210 [21] = assay: Percentage of putrescine after 48 hr exposure to the compound (15(0.15)uM ) in L1210 cells; format: functional, Mus musculus; how it was run: as §1
L1210 [22] = assay: Percentage of spermine after 48 hr exposure to the compound (15(0.15)uM ) in L1210 cells; format: functional, Mus musculus; how it was run: as §1
L1210 [23] = assay: Percentage of spermidine after 48 hr of exposure to the compound (15(0.15)uM ) in L1210 cells; format: functional, Mus musculus; how it was run: as §1
L1210 [24] = assay: Percentage of spermidine after 48 hr of exposure to the compound (75(0.75)uM ) in L1210 cells; format: functional, Mus musculus; how it was run: as §1
L1210 [25] = assay: Percentage of spermine after 48 hr exposure to the compound (75(0.75)uM ) in L1210 cells; format: functional, Mus musculus; how it was run: as §4
L1210 [26] = assay: Percentage of putrescine after 48 hr exposure to the compound (2 uM ) in L1210 cells; format: functional, Mus musculus; how it was run: as §1
L1210 [27] = assay: Percentage of spermidine after 48 hr of exposure to the compound (10 uM ) in L1210 cells; format: functional, Mus musculus; how it was run: as §1
L1210 [28] = assay: Percentage of spermidine after 48 hr of exposure to the compound (2 uM ) in L1210 cells; format: functional, Mus musculus; how it was run: as §1
L1210 [29] = assay: Percentage of putrescine after 48 hr exposure to the compound (10 uM ) in L1210 cells; format: functional, Mus musculus; how it was run: as §1

Spermidine/spermine N(1)-acetyltransferase (SAT) (Mus musculus), sequence (P48026 whole entry, looked up): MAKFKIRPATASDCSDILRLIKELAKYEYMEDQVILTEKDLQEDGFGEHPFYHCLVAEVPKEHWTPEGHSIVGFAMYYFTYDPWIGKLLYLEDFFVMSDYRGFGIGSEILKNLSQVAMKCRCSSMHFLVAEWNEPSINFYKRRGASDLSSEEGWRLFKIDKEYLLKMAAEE
Spermidine/spermine N(1)-acetyltransferase (SAT) (Mus musculus), sequence (Q6P8J2 whole entry, looked up): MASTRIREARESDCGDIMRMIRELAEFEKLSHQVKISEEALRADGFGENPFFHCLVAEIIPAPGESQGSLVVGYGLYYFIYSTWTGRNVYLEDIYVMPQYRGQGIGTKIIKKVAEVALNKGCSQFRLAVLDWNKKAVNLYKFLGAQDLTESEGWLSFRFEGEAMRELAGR

Row | pIC50 (L1210 [2]) | AdoMetDC [4] [%] | pKi [5] | pIC50 (L1210 [8]) | SSAT [10] [%] | SMILES | ODC [7] [%] | Picoequivalents of amine/10e6 cells (L1210 [13]) | other results
1 | 6.46 | 90 | 4.72 | 4.66 | 640 | CCNCCCCNCCCCNCC | 47 | 16920 | Polyamine (L1210 [15]): 6%; Polyamine (L1210 [16]): 97%; Polyamine (L1210 [17]): 3%; Polyamine (L1210 [18]): 0%; Polyamine (L1210 [19]): 0%
2 | 6.15 | 109 | 3.77 | 4.96 | 90 | CCNCCCCCNCCCCCNCC | 100 | 9010 | Polyamine (L1210 [20]): 0%; Polyamine (L1210 [21]): 0%; Polyamine (L1210 [22]): 97%; Polyamine (L1210 [23]): 55%; Polyamine (L1210 [24]): 23%; Polyamine (L1210 [25]): 73%
3 | 6.92 | 71 | 4.68 | 5.70 | 130 | CNCCCCCNCCCCNC | 56 | 20810 | Polyamine (L1210 [26]): 0%; Polyamine (L1210 [27]): 18%; Polyamine (L1210 [28]): 33%; Polyamine (L1210 [29]): 0%

Row | SMILES | pIC50 (L1210 [2]) | AdoMetDC [4] [%] | pKi [5] | pIC50 (L1210 [8]) | SSAT [10] [%] | ODC [7] [%] | Picoequivalents of amine/10e6 cells (L1210 [13]) | other results
4 | CCNCCCCNCCCNCC | 6.15 | 68 | 4.72 | 4.00 | 1380 | 30 | 14050 | Polyamine (L1210 [1]): 0%; Polyamine (L1210 [3]): 0%; Polyamine (L1210 [6]): 5%; Polyamine (L1210 [9]): 0%; Polyamine (L1210 [11]): 55%; Polyamine (L1210 [12]): 74%; LD50 [14]: 426 mg/kg/day

From ChEMBL document CHEMBL1130028, “A comparison of structure-activity relationships between spermidine and spermine analogue antineoplastics” (J Med Chem, 1997)
